From ChEMBL document CHEMBL3526048, “In vitro metabolism of rivoglitazone, a novel peroxisome proliferator-activated receptor γ agonist, in rat, monkey, and human liver microsomes and freshly isolated hepatocytes” (Drug Metab Dispos, 2011)

Tests used:
[1] = Drug metabolism in cynomolgus monkey liver microsomes assessed as formation of (2S,3S,4S,5R,6R)-6-((1-carboxy-2-(4-((6-methoxy-1-methyl-1H-benzo[d]imidazol-2-yl)methoxy)phenyl)ethylthio)carbonylamino)-3,4,5-trihydroxytetrahydro-2H-pyran-2-carboxylic acid at 20 uM after 4 hrs by radio-HPLC/LC-MS/MS analysis in presence of UDPGA and UDPGA/SAM; assay type: ADME, Macaca fascicularis
Cytochrome P450 2C9 = Cytochrome P450 2C9 (Homo sapiens, UniProt P11712); test: Activity of human CYP2C9 expressed in microsomes isolated from baculovirus infected insect cell assessed as enzyme-mediated 3-(4-((6-methoxy-1-methyl-1H-benzo[d]imidazol-2-yl)methoxy)phenyl)-2-(methylsulfonyl)propanamide formation at 20 uM after 2 hrs by radio-HPLC/LC-MS/MS analysis in presence of NADPH-generating system/SAM; assay type: ADME
Chain of Cytochrome P450 2C9 (P11712 whole entry): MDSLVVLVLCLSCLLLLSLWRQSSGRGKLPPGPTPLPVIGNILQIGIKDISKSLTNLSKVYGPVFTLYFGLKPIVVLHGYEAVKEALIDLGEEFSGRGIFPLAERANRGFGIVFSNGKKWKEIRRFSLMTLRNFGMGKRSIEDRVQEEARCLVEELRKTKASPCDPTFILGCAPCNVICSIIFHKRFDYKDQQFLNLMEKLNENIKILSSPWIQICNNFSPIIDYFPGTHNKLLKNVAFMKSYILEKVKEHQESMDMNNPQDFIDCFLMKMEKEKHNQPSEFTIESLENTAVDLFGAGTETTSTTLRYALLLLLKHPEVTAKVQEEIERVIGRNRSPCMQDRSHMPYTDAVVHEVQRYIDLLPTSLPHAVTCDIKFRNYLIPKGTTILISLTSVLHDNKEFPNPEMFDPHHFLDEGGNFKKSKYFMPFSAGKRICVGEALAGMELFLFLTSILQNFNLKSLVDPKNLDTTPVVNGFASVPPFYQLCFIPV

Cytochrome P450 2C8 = molecular target: T1, Cytochrome P450 2C8 (Homo sapiens, UniProt P10632); test: Activity of human CYP2C8 expressed in microsomes isolated from baculovirus infected insect cell assessed as enzyme-mediated 2-mercapto-3-(4-((6-methoxy-1-methyl-1H-benzo[d]imidazol-2-yl)methoxy)phenyl)propanoic acid formation at 20 uM after 2 hrs by radio-HPLC/LC-MS/MS analysis in presence of NADPH-generating system; assay type: ADME
T1 sequence (P10632 whole entry): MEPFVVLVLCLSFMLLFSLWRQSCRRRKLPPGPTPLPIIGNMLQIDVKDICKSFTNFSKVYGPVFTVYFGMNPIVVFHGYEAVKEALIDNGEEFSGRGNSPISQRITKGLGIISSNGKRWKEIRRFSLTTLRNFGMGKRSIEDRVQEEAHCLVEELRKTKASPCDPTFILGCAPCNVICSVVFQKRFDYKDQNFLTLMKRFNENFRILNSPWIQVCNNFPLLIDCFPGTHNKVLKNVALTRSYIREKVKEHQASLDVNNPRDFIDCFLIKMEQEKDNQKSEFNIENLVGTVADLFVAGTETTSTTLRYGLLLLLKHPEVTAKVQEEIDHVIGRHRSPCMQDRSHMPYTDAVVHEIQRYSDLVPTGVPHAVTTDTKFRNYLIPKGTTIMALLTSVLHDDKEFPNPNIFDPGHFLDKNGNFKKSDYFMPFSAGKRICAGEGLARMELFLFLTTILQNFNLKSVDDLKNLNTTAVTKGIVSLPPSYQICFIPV
In short: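 Baculovirus/insect-cell microsomes expressing single human CYPs, 1 mg/ml protein, with 50 mM potassium phosphate (pH 7.4) or 100 mM Tris-HCl (pH 7.5). NADPH-generating system: 2 mM NADP⁺, 20 mM glucose 6-phosphate, 2 units/ml G6PDH, 10 mM MgCl₂. [¹⁴C]rivoglitazone at 20 μM, 2 h at 37°C with shaking. Control used insect-cell control supersomes. Stopped with acetonitrile; supernatant concentrated under nitrogen; metabolites analysed by radio-HPLC, LC-MS and LC-MS/MS.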

[2] = molecular target: T2, UDP-glucuronosyltransferase 1A1 (Homo sapiens, UniProt P22309); test: (§1) Activity of human UGT1A1 expressed in microsomes isolated from baculovirus infected insect cell assessed as enzyme-mediated (2S,3S,4S,5R,6R)-3,4,5-trihydroxy-6-(5-(4-((6-methoxy-1-methyl-1H-benzo[d]imidazol-2-yl)methoxy)benzyl)-2,4-dioxothiazolidin-3-yl)tetrahydro-2H-pyran-2-carboxylic acid formation at 20 uM after 4 hrs by radio-HPLC/LC-MS/MS analysis in presence of UDPGA; assay type: ADME
T2 sequence (P22309 whole entry): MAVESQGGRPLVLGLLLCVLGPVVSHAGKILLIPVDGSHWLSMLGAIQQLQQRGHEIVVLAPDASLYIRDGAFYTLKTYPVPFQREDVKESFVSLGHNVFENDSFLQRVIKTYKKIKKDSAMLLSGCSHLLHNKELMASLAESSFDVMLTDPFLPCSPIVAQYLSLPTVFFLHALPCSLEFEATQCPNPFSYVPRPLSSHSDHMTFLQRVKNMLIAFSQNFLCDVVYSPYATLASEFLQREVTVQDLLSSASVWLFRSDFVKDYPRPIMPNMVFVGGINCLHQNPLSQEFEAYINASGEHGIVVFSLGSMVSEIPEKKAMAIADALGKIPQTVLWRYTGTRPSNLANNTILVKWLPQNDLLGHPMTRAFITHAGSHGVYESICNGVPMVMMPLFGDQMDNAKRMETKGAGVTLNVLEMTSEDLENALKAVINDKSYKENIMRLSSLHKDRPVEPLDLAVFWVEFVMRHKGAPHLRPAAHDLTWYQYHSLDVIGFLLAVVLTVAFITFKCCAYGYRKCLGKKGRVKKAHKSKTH
In short: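 Alamethicin (50 μg/mg protein, 15 min on ice) pretreated expressed human UGT microsomes (1 mg/ml protein) from baculovirus-infected insect cells. Incubation with [¹⁴C]rivoglitazone (20 μM) in 100 mM Tris-HCl (pH 7.5) with 10 mM MgCl₂, started by 5 mM UDPGA, 4 h at 37°C with shaking. UGT insect-cell control supersomes were run alongside. Acetonitrile stop, concentrated supernatant analysed by radio-HPLC, LC-MS and LC-MS/MS.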

[3] = molecular target: T3, UDP-glucuronosyltransferase 1A7 (Homo sapiens, UniProt Q9HAW7); test: as §1, with “UGT1A7” for “UGT1A1”; assay type: ADME
T3 sequence (Q9HAW7 whole entry): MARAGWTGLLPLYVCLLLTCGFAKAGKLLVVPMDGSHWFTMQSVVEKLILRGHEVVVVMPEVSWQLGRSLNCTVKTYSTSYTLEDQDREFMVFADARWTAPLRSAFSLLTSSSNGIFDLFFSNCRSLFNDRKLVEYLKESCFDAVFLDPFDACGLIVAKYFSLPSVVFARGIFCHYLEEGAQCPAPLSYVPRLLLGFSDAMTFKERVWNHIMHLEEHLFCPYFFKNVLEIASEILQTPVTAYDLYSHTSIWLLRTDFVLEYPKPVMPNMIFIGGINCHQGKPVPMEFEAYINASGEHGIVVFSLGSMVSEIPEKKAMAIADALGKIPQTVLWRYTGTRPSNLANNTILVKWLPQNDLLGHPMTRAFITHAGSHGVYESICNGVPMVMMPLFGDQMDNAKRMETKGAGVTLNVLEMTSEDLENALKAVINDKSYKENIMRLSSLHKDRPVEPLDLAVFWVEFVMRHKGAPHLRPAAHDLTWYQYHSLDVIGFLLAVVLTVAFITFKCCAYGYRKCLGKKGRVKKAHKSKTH

Cytochrome P450 3A4 = Cytochrome P450 3A4 (Homo sapiens, UniProt P08684); test: Activity of human CYP3A4 expressed in microsomes isolated from baculovirus infected insect cell assessed as enzyme-mediated 3-(4-((6-methoxy-1-methyl-1H-benzo[d]imidazol-2-yl)methoxy)phenyl)-2-(methylthio)propanamide formation at 20 uM after 2 hrs by radio-HPLC/LC-MS/MS analysis in presence of NADPH-generating system/SAM; assay type: ADME
Chain of Cytochrome P450 3A4 (P08684 whole entry): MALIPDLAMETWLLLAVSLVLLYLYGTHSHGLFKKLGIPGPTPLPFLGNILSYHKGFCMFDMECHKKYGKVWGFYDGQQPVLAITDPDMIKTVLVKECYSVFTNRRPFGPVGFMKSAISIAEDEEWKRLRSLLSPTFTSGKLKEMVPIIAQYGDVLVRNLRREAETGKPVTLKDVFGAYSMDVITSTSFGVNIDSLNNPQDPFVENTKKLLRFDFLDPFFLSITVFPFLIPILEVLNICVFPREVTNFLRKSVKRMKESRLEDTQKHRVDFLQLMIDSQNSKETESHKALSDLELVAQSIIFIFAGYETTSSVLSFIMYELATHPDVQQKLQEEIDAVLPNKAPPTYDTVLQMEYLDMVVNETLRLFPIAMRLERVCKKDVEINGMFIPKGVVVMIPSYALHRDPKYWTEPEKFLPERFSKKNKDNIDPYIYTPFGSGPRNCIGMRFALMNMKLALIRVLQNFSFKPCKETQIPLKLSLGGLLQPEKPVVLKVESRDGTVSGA

Measured: Drug metabolism

COc1ccc2nc(COc3ccc(C[14CH]4SC(=O)NC4=O)cc3)n(C)c2c1.Cl (racemic)
metabolite_detected: [1] | Cytochrome P450 2C8
metabolite_not_detected: all other assays above
